{"source": "ChEMBL document CHEMBL2163294", "about": "“2-(N-Benzyl-N-phenylsulfonamido)alkyl amide derivatives as γ-secretase inhibitors” (Bioorg Med Chem Lett, 2012)", "key": {"[1]": {"test": "Inhibition of gamma-secretase-mediated amyloid beta42 production by GS H4-8 SW1-42 assay", "details": "read-out: IC50"}, "[2]": {"test": "Plasma concentration in Tg2576 mouse at 200 umol/kg, po measured at 180 mins", "assay_type": "ADME, organism-based", "how_it_was_run": "(§1)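 Transgenic mice received a single 200 µmol/kg dose. […] Test-compound concentrations in brain and plasma (nM) were measured at the same time point.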"}, "[3]": {"test_system": "Mus musculus", "test": "Antialzheimer activity in Tg2576 mouse assessed as reduction in brain amyloid-beta40 level at 200 umol/kg, po measured at 180 mins", "assay_type": "functional", "details": "3 h", "how_it_was_run": "as §1"}, "[4]": {"test": "Drug uptake in Tg2576 mouse brain at 200 umol/kg, po measured at 180 mins", "assay_type": "ADME, organism-based", "details": "read-out: Drug uptake", "how_it_was_run": "as §1"}, "[5]": {"test_system": "Liver", "test": "Metabolic stability in mouse liver microsomes", "assay_type": "ADME, Microsome"}, "[6]": {"test_system": "Mus musculus", "test": "Antialzheimer activity in Tg2576 mouse assessed as reduction in plasma amyloid-beta40 level at 200 umol/kg, po measured at 180 mins", "assay_type": "functional", "details": "3 h", "how_it_was_run": "as §1"}, "[7]": {"test_system": "Liver microsomes", "test": "Metabolic stability in human liver microsomes", "assay_type": "ADME, Microsome"}, "[8]": {"test": "Inhibition of gamma-secretase"}}, "data": [{"smiles": "CCCC[C@H](C(N)=O)N(Cc1ccc(C#N)cc1)S(=O)(=O)c1ccc(Cl)cc1", "values": [{"measurement": "IC50", "setting": "[1]", "result": 1, "unit": "nM"}]}, {"smiles": "COc1ccc(CN([C@H](CC(C)C)C(=O)O)S(=O)(=O)c2ccc(Cl)cc2)cc1F", "values": [{"measurement": "IC50", "setting": "[1]", "result": 220, "unit": "nM"}]}, {"smiles": "CC(C)C[C@H](C(N)=O)N(Cc1ccc(C#N)cc1)S(=O)(=O)c1ccc(Cl)cc1", "values": [{"measurement": "IC50", "setting": "[1]", "result": 0.67, "unit": "nM"}]}, {"smiles": "COc1ccc(CN(CC(N)=O)S(=O)(=O)c2ccc(Cl)cc2)cc1F", "values": [{"measurement": "IC50", "setting": "[1]", "result": 2000, "unit": "nM"}]}, {"smiles": "COc1ccc(CN([C@@H]2CCCCNC2=O)S(=O)(=O)c2ccc(Cl)cc2)cc1", "values": [{"measurement": "concentration at 3 h", "setting": "[2]", "result": 280, "unit": "nM"}, {"measurement": "inhibition in vivo at 200 µmol/kg", "setting": "[3]", "result": 49, "unit": "%"}, {"measurement": "concentration at 3 h", "setting": "[4]", "result": 2200, "unit": "nM"}, {"measurement": "Stability", "setting": "[5]", "result": 0.22, "unit": "nmol/min/mg"}, {"measurement": "inhibition in vivo at 200 µmol/kg", "setting": "[6]", "result": 47, "unit": "%"}, {"measurement": "Stability", "setting": "[7]", "result": 0.23, "unit": "nmol/min/mg"}]}, {"smiles": "Cc1ccc(S(=O)(=O)N(Cc2ccc(C#N)cc2)[C@H](CC(C)C)C(N)=O)cc1", "values": [{"measurement": "IC50", "setting": "[1]", "result": 2.8, "unit": "nM"}]}, {"smiles": "COC[C@H](C(N)=O)N(Cc1ccc(C#N)cc1)S(=O)(=O)c1ccc(Cl)cc1", "values": [{"measurement": "IC50", "setting": "[1]", "result": 48, "unit": "nM"}]}, {"smiles": "COc1ccc(CN([C@H](CC(C)C)C(N)=O)S(=O)(=O)c2cccc(C)c2)cc1F", "values": [{"measurement": "IC50", "setting": "[1]", "result": 9.2, "unit": "nM"}]}, {"smiles": "COc1ccc(CN([C@H](CC(C)C)C(N)=O)S(=O)(=O)c2ccc(C)cc2)cc1F", "values": [{"measurement": "IC50", "setting": "[1]", "result": 0.45, "unit": "nM"}]}, {"smiles": "CC(C)C[C@H](C(N)=O)N(Cc1ccc(F)c(F)c1)S(=O)(=O)c1ccc(Cl)cc1", "values": [{"measurement": "IC50", "setting": "[1]", "result": 0.44, "unit": "nM"}]}, {"smiles": "COc1ccc(CN([C@H](CC(C)C)c2nc(C)ns2)S(=O)(=O)c2ccc(Cl)cc2)cc1", "values": [{"measurement": "IC50", "setting": "[1]", "result": 1200, "unit": "nM"}]}, {"smiles": "CC(C)C[C@H](C(N)=O)N(Cc1ccc(OC(F)(F)F)cc1)S(=O)(=O)c1ccc(Cl)cc1", "values": [{"measurement": "IC50", "setting": "[1]", "result": 0.69, "unit": "nM"}]}, {"smiles": "COc1ccc(CN([C@H](CC(C)C)C(=O)NN)S(=O)(=O)c2ccc(Cl)cc2)cc1", "values": [{"measurement": "IC50", "setting": "[1]", "result": 53, "unit": "nM"}]}, {"smiles": "CC(C)C[C@H](C(N)=O)N(Cc1ccc(CN(C)C)cc1)S(=O)(=O)c1ccc(Cl)cc1", "values": [{"measurement": "IC50", "setting": "[1]", "result": 7.7, "unit": "nM"}]}, {"smiles": "COc1ccc(CN([C@H](C)C(N)=O)S(=O)(=O)c2ccc(Cl)cc2)cc1F", "values": [{"measurement": "IC50", "setting": "[1]", "result": 5.3, "unit": "nM"}]}, {"smiles": "COc1ccccc1CN([C@H](CC(C)C)C(N)=O)S(=O)(=O)c1ccc(Cl)cc1", "values": [{"measurement": "IC50", "setting": "[1]", "result": 23, "unit": "nM"}]}, {"smiles": "CNC(=O)[C@@H](CC(C)C)N(Cc1ccc(OC)cc1)S(=O)(=O)c1ccc(Cl)cc1", "values": [{"measurement": "IC50", "setting": "[1]", "result": 380, "unit": "nM"}]}, {"smiles": "C[S+]([O-])CC[C@H](C(N)=O)N(Cc1ccc(C#N)cc1)S(=O)(=O)c1ccc(Cl)cc1", "note": "(stereo partly specified)", "values": [{"measurement": "IC50", "setting": "[1]", "result": 1800, "unit": "nM"}]}, {"smiles": "COc1ccc(CN([C@H](CC(C)C)C(N)=O)S(=O)(=O)c2ccc(Cl)cc2)cc1F", "values": [{"measurement": "IC50", "setting": "[1]", "result": 0.15, "unit": "nM"}]}, {"smiles": "CC(C)C[C@H](C(N)=O)N(Cc1ccc(C(C)C)cc1)S(=O)(=O)c1ccc(Cl)cc1", "values": [{"measurement": "IC50", "setting": "[1]", "result": 0.58, "unit": "nM"}]}, {"smiles": "COc1cccc(CN([C@H](CC(C)C)C(N)=O)S(=O)(=O)c2ccc(Cl)cc2)c1", "values": [{"measurement": "IC50", "setting": "[1]", "result": 0.59, "unit": "nM"}]}, {"smiles": "COc1ccc(CN([C@H](Cc2ccccc2)C(N)=O)S(=O)(=O)c2ccc(Cl)cc2)cc1", "values": [{"measurement": "IC50", "setting": "[1]", "result": 390, "unit": "nM"}]}, {"smiles": "CC(C)C[C@H](C(N)=O)N(CCCCN1CCOCC1)S(=O)(=O)c1ccc(Cl)cc1", "values": [{"measurement": "IC50", "setting": "[1]", "result": 9.9, "unit": "nM"}]}, {"smiles": "CC(C)(C)C(=O)C[C@H](C(N)=O)N(Cc1ccc(C#N)cc1)S(=O)(=O)c1ccc(Cl)cc1", "values": [{"measurement": "IC50", "setting": "[1]", "result": 54, "unit": "nM"}]}, {"smiles": "CS(=O)(=O)CC[C@H](C(N)=O)N(Cc1ccc(C#N)cc1)S(=O)(=O)c1ccc(Cl)cc1", "values": [{"measurement": "IC50", "setting": "[1]", "result": 4300, "unit": "nM"}]}, {"smiles": "COc1ccc(CN([C@H](CC(C)C)C(=O)NO)S(=O)(=O)c2ccc(Cl)cc2)cc1F", "values": [{"measurement": "IC50", "setting": "[1]", "result": 19, "unit": "nM"}]}, {"smiles": "CCC[C@H](C(N)=O)N(Cc1ccc(C#N)cc1)S(=O)(=O)c1ccc(Cl)cc1", "values": [{"measurement": "IC50", "setting": "[1]", "result": 2.6, "unit": "nM"}]}, {"smiles": "CC(C)C[C@H](C(N)=O)N(CCCCCCn1ccnc1)S(=O)(=O)c1ccc(Cl)cc1", "values": [{"measurement": "IC50", "setting": "[1]", "result": 4.9, "unit": "nM"}]}, {"smiles": "COc1ccc(CN([C@H](CC(C)C)C(N)=O)S(=O)(=O)c2ccccc2)cc1F", "values": [{"measurement": "IC50", "setting": "[1]", "result": 1.7, "unit": "nM"}]}, {"smiles": "NC(=O)[C@@H](CCC(F)(F)F)N(Cc1ccc(-c2ncon2)cc1F)S(=O)(=O)c1ccc(Cl)cc1", "values": [{"measurement": "IC50", "setting": "[8]", "result": 0.3, "unit": "nM"}]}, {"smiles": "COc1ccc(CN([C@@H](CC(C)C)C(N)=O)S(=O)(=O)c2ccc(Cl)cc2)cc1", "values": [{"measurement": "IC50", "setting": "[1]", "result": 315, "unit": "nM"}]}]}
